How the values were obtained:
[1] = Cytotoxicity against human Hs 578T cells after 48 hrs by SRB assay; assay type: functional
[2] = tested on: EKVX; assay: Cytotoxicity against human EKVX cells after 48 hrs by SRB assay; assay type: functional
[3] = Cytotoxicity against human Raji cells assessed as cell viability at 1000 molar ratio; assay type: cell-based; conditions: read-out: Activity
How it was run: (§1)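 Raji cells were treated with 32 pmol TPA to induce EBV early antigen activation. The test agent was added at 10, 100, 500 or 1000 mol ratio relative to TPA, and Raji cell viability was measured alongside EA activation.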

[4] = tested on: HOP-62; assay: Cytotoxicity against human HOP-62 cells after 48 hrs by SRB assay; assay type: functional; conditions: HOP-62, 48 h
[5] = tested on: Malme-3M; assay: Cytotoxicity against human MALME-3M cells after 48 hrs by SRB assay; assay type: functional
[6] = tested on: SN12C; assay: Cytotoxicity against human SN12C cells after 48 hrs by SRB assay; assay type: functional
[7] = tested on: UO-31; assay: Cytotoxicity against human UO-31 cells after 48 hrs by SRB assay; assay type: functional; conditions: UO-31, 48 h
How it was run: (§2)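 Tested in the NCI panel of 60 human tumour cell lines covering lung, colon, melanoma, renal, ovarian, breast and leukaemia. At least five concentrations were run in 10-fold dilutions starting from 10^-4 M. Exposure was continuous for 48 h. Growth or viability was estimated by sulforhodamine B protein staining, and GI50 values were reported.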

[8] = Cytotoxicity against human Raji cells assessed as cell viability at 100 molar ratio; assay type: cell-based; conditions: read-out: Activity; how it was run: as §1
[9] = tested on: SF-268; assay: Cytotoxicity against human SF-268 cells after 48 hrs by SRB assay; assay type: functional; conditions: SF-268, 48 h
[10] = tested on: BT-549; assay: Cytotoxicity against human BT-549 cells after 48 hrs by SRB assay; assay type: functional; conditions: BT-549, 48 h
[11] = tested on: NCI-H23; assay: Cytotoxicity against human NCI-H23 cells after 48 hrs by SRB assay; assay type: functional; conditions: NCI-H23, 48 h
[12] = Cytotoxicity against human Raji cells assessed as cell viability at 500 molar ratio; assay type: cell-based; conditions: read-out: Activity; how it was run: as §1
[13] = Cytotoxicity against human Raji cells assessed as cell viability at 10 molar ratio; assay type: cell-based; conditions: read-out: Activity; how it was run: as §1
[14] = tested on: T47D; assay: Cytotoxicity against human T47D cells after 48 hrs by SRB assay; assay type: functional; how it was run: as §2
[15] = tested on: CAKI-1; assay: Cytotoxicity against human Caki-1 cells after 48 hrs by SRB assay; assay type: functional; conditions: CAKI-1, 48 h
[16] = tested on: SNB-19; assay: Cytotoxicity against human SNB-19 cells after 48 hrs by SRB assay; assay type: functional; conditions: SNB-19, 48 h
[17] = tested on: OVCAR-3; assay: Cytotoxicity against human OVCAR-3 cells after 48 hrs by SRB assay; assay type: functional; conditions: OVCAR-3, 48 h
[18] = tested on: NCI-H460; assay: Cytotoxicity against human NCI-H460 cells after 48 hrs by SRB assay; assay type: functional; conditions: NCI-H460, 48 h
[19] = tested on: HOP-92; assay: Cytotoxicity against human HOP-92 cells after 48 hrs by SRB assay; assay type: functional; conditions: HOP-92, 48 h
[20] = tested on: TK-10; assay: Cytotoxicity against human TK-10 cells after 48 hrs by SRB assay; assay type: functional; conditions: TK-10, 48 h; how it was run: as §2
[21] = tested on: PC-3; assay: Cytotoxicity against human PC-3 cells after 48 hrs by SRB assay; assay type: functional; conditions: PC-3, 48 h
[22] = tested on: SK-MEL-2; assay: Cytotoxicity against human SK-MEL-2 cells after 48 hrs by SRB assay; assay type: functional; conditions: SK-MEL-2, 48 h
[23] = tested on: NCI-H226; assay: Cytotoxicity against human NCI-H226 cells after 48 hrs by SRB assay; assay type: functional; conditions: NCI-H226, 48 h
[24] = tested on: A549; assay: Cytotoxicity against human A549 cells after 48 hrs by SRB assay; assay type: functional; conditions: A549, 48 h
[25] = tested on: SF-295; assay: Cytotoxicity against human SF-295 cells after 48 hrs by SRB assay; assay type: functional; conditions: SF-295, 48 h
[26] = tested on: OVCAR-5; assay: Cytotoxicity against human OVCAR5 cells after 48 hrs by SRB assay; assay type: functional; conditions: OVCAR-5, 48 h
[27] = tested on: K562; assay: Cytotoxicity against human K-562 cells after 48 hrs by SRB assay; assay type: functional; conditions: K562, 48 h
[28] = tested on: Raji; assay: Inhibition of TPA-induced EBV-early antigen activation in human Raji cells at 500 molar ratio relative to TPA; assay type: cell-based; set-up: scale not given: the % may be the effect or the level left; conditions: human gammaherpesvirus 4
[29] = tested on: IGROV-1; assay: Cytotoxicity against human IGROV1 cells after 48 hrs by SRB assay; assay type: functional; conditions: IGROV-1, 48 h
[30] = tested on: RXF 393; assay: Cytotoxicity against human […] cells after 48 hrs by SRB assay; assay type: functional; conditions: RXF 393, 48 h
[31] = tested on: 786-0; assay: Cytotoxicity against human 786-0 cells after 48 hrs by SRB assay; assay type: functional; conditions: 786-0, 48 h
[32] = tested on: Raji; assay: Inhibition of TPA-induced EBV-early antigen activation in human Raji cells at 100 molar ratio relative to TPA; assay type: cell-based; set-up: scale not given: the % may be the effect or the level left; conditions: human gammaherpesvirus 4
[33] = Inhibition of TPA-induced EBV-early antigen activation in human Raji cells relative to TPA; assay type: cell-based, human gammaherpesvirus 4
[34] = tested on: SK-MEL-5; assay: Cytotoxicity against human SK-MEL-5 cells after 48 hrs by SRB assay; assay type: functional; conditions: SK-MEL-5, 48 h
[35] = tested on: MOLT-4; assay: Cytotoxicity against human MOLT-4 cells after 48 hrs by SRB assay; assay type: functional; conditions: MOLT-4, 48 h
[36] = tested on: KM12; assay: Cytotoxicity against human KM12 cells after 48 hrs by SRB assay; assay type: functional; conditions: KM12, 48 h
[37] = tested on: NCI/ADR-RES; assay: Cytotoxicity against human NCI/ADR-RES cells after 48 hrs by SRB assay; assay type: functional
[38] = tested on: MDA-MB-231; assay: Cytotoxicity against human MDA-MB-231 cells after 48 hrs by SRB assay; assay type: functional; conditions: MDA-MB-231, 48 h
[39] = Cytotoxicity against human SK MEL28 cells after 48 hrs by SRB assay; assay type: functional; conditions: SK-MEL-28, 48 h
[40] = tested on: MCF7; assay: Cytotoxicity against human MCF7 cells after 48 hrs by SRB assay; assay type: functional; conditions: MCF7, 48 h
[41] = tested on: HL-60; assay: Cytotoxicity against human HL-60 cells after 48 hrs by SRB assay; assay type: functional; conditions: HL-60, 48 h
[42] = Cytotoxicity against human HCT 116 cells after 48 hrs by SRB assay; assay type: functional; conditions: HCT-116, 48 h
[43] = tested on: SW-620; assay: Cytotoxicity against human SW620 cells after 48 hrs by SRB assay; assay type: functional; conditions: SW-620, 48 h
[44] = tested on: Mus musculus; assay: Antiinflammatory activity against TPA-induced ear edema in mouse; assay type: functional
How it was run: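 Specific-pathogen-free female ICR mice were housed five per cage at 24 ± 2 °C. Inflammation was induced on the ear with TPA at 1 µg/ear, and the test agent was applied per ear. Ear edema inhibition was expressed as ID50 in mg per ear.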

[45] = tested on: OVCAR-8; assay: Cytotoxicity against human OVCAR8 cells after 48 hrs by SRB assay; assay type: functional; conditions: OVCAR-8, 48 h
[46] = tested on: NCI-H322M; assay: Cytotoxicity against human NCI-H322M cells after 48 hrs by SRB assay; assay type: functional
[47] = tested on: NCI-H522; assay: Cytotoxicity against human NCI-H522 cells after 48 hrs by SRB assay; assay type: functional; conditions: NCI-H522, 48 h
[48] = tested on: HT-29; assay: Cytotoxicity against human HT-29 cells after 48 hrs by SRB assay; assay type: functional; conditions: HT-29, 48 h
[49] = tested on: LOX IMVI; assay: Cytotoxicity against human LOX IMVI cells after 48 hrs by SRB assay; assay type: functional
[50] = tested on: Raji; assay: Inhibition of TPA-induced EBV-early antigen activation in human Raji cells at 1000 molar ratio relative to TPA; assay type: cell-based; set-up: scale not given: the % may be the effect or the level left; conditions: human gammaherpesvirus 4
[51] = tested on: ACHN; assay: Cytotoxicity against human ACHN cells after 48 hrs by SRB assay; assay type: functional
[52] = tested on: HCT-15; assay: Cytotoxicity against human HCT-15 cells after 48 hrs by SRB assay; assay type: functional; conditions: HCT-15, 48 h
[53] = tested on: Raji; assay: Inhibition of TPA-induced EBV-early antigen activation in human Raji cells at 10 molar ratio relative to TPA; assay type: cell-based; set-up: scale not given: the % may be the effect or the level left; conditions: human gammaherpesvirus 4
[54] = tested on: HCC 2998; assay: Cytotoxicity against human HCC2998 cells after 48 hrs by SRB assay; assay type: functional; conditions: HCC 2998, 48 h
[55] = tested on: UACC-62; assay: Cytotoxicity against human UACC-62 cells after 48 hrs by SRB assay; assay type: functional; conditions: UACC-62, 48 h; how it was run: as §2
[56] = tested on: UACC-257; assay: Cytotoxicity against human UACC-257 cells after 48 hrs by SRB assay; assay type: functional; conditions: UACC-257, 48 h; how it was run: as §2
[57] = tested on: COLO 205; assay: Cytotoxicity against human COLO205 cells after 48 hrs by SRB assay; assay type: functional; conditions: COLO 205, 48 h
[58] = tested on: MDA-MB-435; assay: Cytotoxicity against human MDA-MB-435 cells after 48 hrs by SRB assay; assay type: functional; conditions: MDA-MB-435, 48 h

CCCCOC(=O)[C@H]1O[C@@H](O[C@H]2CC[C@]3(C)[C@H]4CC=C5[C@@H]6CC(C)(C)CC[C@]6(C(=O)O)CC[C@@]5(C)[C@]4(C)CC[C@H]3C2(C)C)[C@H](O[C@@H]2O[C@H](CO)[C@@H](O)[C@H](O)[C@H]2O)[C@@H](O[C@@H]2O[C@H](CO)[C@H](O)[C@H](O)[C@H]2O)[C@@H]1O
GI50 [1]: 38 µM | GI50 [2]: 24.4 µM | viability at 1000 molar ratio [3]: 70% | GI50 [4]: 19.4 µM | GI50 [5]: 17.8 µM | GI50 [6]: 21.8 µM | GI50 [7]: 49.2 µM | viability at 100 molar ratio [8]: > 80% | GI50 [9]: 27.7 µM | GI50 [10]: 21.5 µM | GI50 [11]: 22.8 µM | viability at 500 molar ratio [12]: > 80% | viability at 10 molar ratio [13]: > 80% | GI50 [14]: 48 µM | GI50 [15]: 33.4 µM | GI50 [16]: 22.5 µM | GI50 [17]: > 100 µM | GI50 [18]: 33.3 µM | GI50 [19]: 33.2 µM | GI50 [20]: 33.3 µM | GI50 [21]: 34.7 µM | GI50 [22]: 40.9 µM | GI50 [23]: 29.2 µM | GI50 [24]: 34.1 µM | GI50 [25]: 26 µM | GI50 [26]: 28.8 µM | GI50 [27]: 23.2 µM | Activity [28]: 49.3% | GI50 [29]: > 100 µM | GI50 [30]: 58.5 µM | GI50 [31]: 26.2 µM | Activity [32]: 71% | IC50 [33]: 473 molar ratio | GI50 [34]: 33.1 µM | GI50 [35]: 7.77 µM | GI50 [36]: 30.8 µM | GI50 [37]: 74 µM | GI50 [38]: 14.5 µM | GI50 [39]: 26.7 µM | GI50 [40]: 38.4 µM | GI50 [41]: 22.3 µM | GI50 [42]: 20.6 µM | GI50 [43]: 36.6 µM | ID50 [44]: 0.06 mg | GI50 [45]: 66.8 µM | GI50 [46]: 19 µM | GI50 [47]: 43.9 µM | GI50 [48]: 34.2 µM | GI50 [49]: 18 µM | Activity [50]: 11% | GI50 [51]: 20.6 µM | GI50 [52]: 20.9 µM | Activity [53]: 100% | GI50 [54]: 21.8 µM | GI50 [55]: 20.9 µM | GI50 [56]: 26.2 µM | GI50 [57]: 20.1 µM | GI50 [58]: 30.6 µM
